These results are taken from publication PMC5710753 (Biochemical pharmacology, 2017).

The nature of data set [1]: Incubation with plasma or intact leukocytes. Type of data set: in vitro ADME.
For data set [2] the following is noted: oral racemic 230; cited from earlier work.
For data set [3], the system named is OXE receptor. The settings on record: feline; cited from earlier work.
Data set [4] relates to OXE receptor. Particulars: cited from earlier work.
The conditions of data set [5]: monkey liver microsomes + NADPH; cited from earlier work. In general terms: Microsomes from liver hold many membrane-bound enzymes, among them those of drug oxidation.
The target in data set [6] is T1, OXE receptor (Homo sapiens, UniProt Q8TDS5). In words: Inhibition of 5-oxo-ETE-induced calcium mobilization in human neutrophils. It counts as cell-based. Put shortly: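 Neutrophils isolated by dextran sedimentation and Ficoll-Paque centrifugation, loaded with indo-1 AM and held in a cuvette at 37 °C. Once baseline fluorescence was stable, the test compound was added, then 10 nM 5-oxo-ETE 2 min later, then digitonin (0.1% final) 1 min after that. Calcium response was read by spectrofluorometry.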
T1 sequence (Q8TDS5 whole entry): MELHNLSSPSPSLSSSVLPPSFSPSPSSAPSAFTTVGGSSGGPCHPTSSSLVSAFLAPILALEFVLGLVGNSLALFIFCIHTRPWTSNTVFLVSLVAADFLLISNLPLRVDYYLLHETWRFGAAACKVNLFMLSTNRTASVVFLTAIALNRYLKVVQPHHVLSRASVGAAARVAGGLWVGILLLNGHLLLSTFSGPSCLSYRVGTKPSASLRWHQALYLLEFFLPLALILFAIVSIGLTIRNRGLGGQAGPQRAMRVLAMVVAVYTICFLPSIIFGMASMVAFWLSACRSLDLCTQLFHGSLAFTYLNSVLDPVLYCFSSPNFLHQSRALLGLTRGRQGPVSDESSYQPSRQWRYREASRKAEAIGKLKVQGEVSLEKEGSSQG

Data set [7] is classed as in vivo, cynomolgus monkeys. Particulars: for time of maximal plasma level: after S230 30 mg/kg oral gavage. Put shortly: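 Three monkeys were gavaged with 30 mg/kg (4.4 mL/kg) of an ethanol stock diluted into 10 volumes of 20 mM NaHCO3. Heparinized blood was taken predose and at 1–24 h, and plasma was stored at −80 °C. Plasma was treated with MeOH and an indole internal standard, then C18 solid-phase extracted. Quantitation used RP-HPLC-UV (60–80% MeOH, 0.02% HOAc) by peak-area ratio to the internal standard, with identities confirmed by LC-MS/MS.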

The target in data set [8] is T1, OXE receptor. Particulars: S230 vs R230; cited from earlier work.

As usually defined, the IC50 is the concentration that gives 50% inhibition. As usually defined, the Tmax is the time from dosing to the highest level.

SMILES strings stand for the structures. Where two headings read alike, the source gives them in different places.

Consider `CCCCCCc1c(C(=O)CC(C)CC(=O)O)c2cc(Cl)ccc2n1C` (stereo not shown) [compound 230, 5-(5-chloro-2-hexyl-1-methyl-1H-indol-3-yl)-3-methyl-5-oxopentanoate], for which, in data set [1], the “formation of α-hydroxylation products” value is “Neither did we detect such products”. Also, in data set [2], the maximal plasma concentration is 87 µM. The “antagonist activity in cats” value in data set [3] is on record as “only a weak antagonist”. The “antagonist activity in vitro in monkeys” value in data set [4] is given as “potent OXE receptor antagonist”. In addition, the “formation of α-OH-230” value in data set [5] is reported as “did not detect α-OH-230”.

As to `CCCCC[C@@H](O)c1c(C(=O)C[C@H](C)CC(=O)O)c2cc(Cl)ccc2n1C` [x2, (S)-5-(5-chloro-2-((R)-1-hydroxyhexyl)-1-methyl-1H-indol-3-yl)-3-methyl-5-oxopentanoic acid], the half-maximal inhibitory concentration (IC50) in data set [6] is above 10 µM. In addition, the “peak area relative to the area of metabolite e” value in data set [7] (all time points, plasma after S230 30 mg/kg oral, RP-HPLC) is “about 3%”.

In the case of `CCCCC[C@H](O)c1c(C(=O)C[C@H](C)CC(=O)O)c2cc(Cl)ccc2n1C` [y1, (S)-5-(5-chloro-2-((S)-1-hydroxyhexyl)-1-methyl-1H-indol-3-yl)-3-methyl-5-oxopentanoic acid], the IC50 in data set [6] worked out at 1.6 ± 0.3 µM. In data set [7] (female, cynomolgus monkey, plasma, po, 30 mg/kg), the Tmax is at most 1 h.

For the compound `CC(O)CCCCc1c(C(=O)C[C@H](C)CC(=O)O)c2cc(Cl)ccc2n1C` (stereo partly drawn) [ω2-OH-S230, (3S)-5-(5-chloro-2-(5-hydroxyhexyl)-1-methyl-1H-indol-3-yl)-3-methyl-5-oxopentanoate], the “time of maximal plasma level” value in data set [7] is at most 4 h.

`CCCCCCc1c(C(=O)C[C@H](C)CC(=O)O)c2cc(Cl)ccc2n1C` [S230, (S)-5-(5-chloro-2-hexyl-1-methyl-1H-indol-3-yl)-3-methyl-5-oxopentanoate]: the plasma concentration result in data set [7] (8 h after S230 30 mg/kg oral) is recorded as “greater than 1.5 μM”. Moreover, in data set [7] (S230 30 mg/kg oral gavage, at 1 h), the maximal plasma concentration worked out at 32 µM. Also, in data set [7], the “time of maximal plasma level” value is at most 1 h. For the same compound, the “plasma level as % of maximal concentration” value in data set [7] (by 4 h after S230 30 mg/kg oral) is given as “about 11%”; in data set [7] (by 8 h after S230 30 mg/kg oral), 5%. Also, in data set [8], the “potency relative to the R-enantiomer (R230)” value is reported as “over 400 times”.
